Data from ChEMBL document CHEMBL1154686, “Pyrazoline bearing benzimidazoles: search for anticancer agent” (2010).

Columns and labels:
Type in all cases: functional
[1] = system: RPMI-8226; test: Growth inhibition of human RPMI8226 cells after 48 hrs by SRB assay; conditions: RPMI-8226, 48 h
Procedure, shortened: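 Suspension leukemia lines were run in the NCI-60 SRB format. Cells were plated at 5,000–40,000 cells/well and pre-incubated 24 h at 37 °C, 5% CO₂, with time-zero plates fixed at drug addition. Drug exposure in DMSO-derived dilutions lasted 48 h. Settled cells were fixed with 80% TCA (final 16%), stained with 0.4% SRB, solubilized in 10 mM trizma base, and read at 515 nm. Percent growth was taken relative to the time-zero and control readings.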

[2] = system: SR; test: Growth inhibition of human SR cells after 48 hrs by SRB assay
Procedure, shortened: (§1)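 NCI 60-cell panel, five-dose format: cells plated at 5,000–40,000/well by doubling time, preincubated 24 h at 37 °C, 5% CO2; time-zero plates TCA-fixed. Compound dissolved in DMSO, five concentrations (0.01, 0.1, 1, 10, 100 µM) plus control, 48 h. Cells fixed with cold TCA, stained with 0.4% SRB in 1% acetic acid, bound dye solubilized in 10 mM trizma base, absorbance at 515 nm. GI50 taken from [(Ti–Tz)/(C–Tz)]×100 = 50.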

[3] = system: A549; test: Growth inhibition of human A549 cells after 48 hrs by SRB assay; conditions: A549, 48 h
Procedure, shortened: (§2)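 NCI-60 panel protocol with adherent lines. Cells were seeded at 5,000–40,000 cells/well, depending on doubling time, and pre-incubated 24 h at 37 °C, 5% CO₂. Time-zero plates were TCA-fixed at drug addition. Drugs were dissolved in DMSO and exposed for 48 h. Cells were fixed with cold TCA (final 10%) for 60 min at 4 °C, stained with 0.4% SRB in 1% acetic acid for 10 min, solubilized with 10 mM trizma base, and read at A515.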

[4] = system: NCI-H226; test: Growth inhibition of human NCI-H226 cells after 48 hrs by SRB assay; conditions: NCI-H226, 48 h; procedure, shortened: as §2
[5] = system: NCI-H322M; test: Growth inhibition of human NCI-H322M cells after 48 hrs by SRB assay; procedure, shortened: as §2
[6] = system: NCI-H460; test: Growth inhibition of human NCI-H460 cells after 48 hrs by SRB assay; conditions: NCI-H460, 48 h; procedure, shortened: as §2
[7] = system: HCT-116; test: Growth inhibition of human HCT116 cells after 48 hrs by SRB assay; conditions: HCT-116, 48 h; procedure, shortened: as §2
[8] = system: HCT-15; test: Growth inhibition of human HCT15 cells after 48 hrs by SRB assay; conditions: HCT-15, 48 h; procedure, shortened: as §2
[9] = system: HT-29; test: Growth inhibition of human HT-29 cells after 48 hrs by SRB assay; conditions: HT-29, 48 h; procedure, shortened: as §2
[10] = system: SF-268; test: Growth inhibition of human SF268 cells after 48 hrs by SRB assay; conditions: SF-268, 48 h; procedure, shortened: as §2
[11] = system: SNB-75; test: Growth inhibition of human SNB75 cells after 48 hrs by SRB assay; conditions: SNB-75, 48 h; procedure, shortened: as §2
[12] = system: Malme-3M; test: Growth inhibition of human MALME-3M cells after 48 hrs by SRB assay; procedure, shortened: as §2
[13] = system: M14; test: Growth inhibition of human M14 cells after 48 hrs by SRB assay; conditions: M14, 48 h; procedure, shortened: as §2
[14] = system: MDA-MB-435; test: Growth inhibition of human MDA-MB-435 cells after 48 hrs by SRB assay; conditions: MDA-MB-435, 48 h; procedure, shortened: as §2
[15] = system: OVCAR-3; test: Growth inhibition of human OVCAR-3 cells after 48 hrs by SRB assay; conditions: OVCAR-3, 48 h; procedure, shortened: as §2
[16] = system: OVCAR-8; test: Growth inhibition of human OVCAR8 cells after 48 hrs by SRB assay; conditions: OVCAR-8, 48 h; procedure, shortened: as §2
[17] = system: NCI/ADR-RES; test: Growth inhibition of human NCI/ADR-RES cells after 48 hrs by SRB assay; procedure, shortened: as §2
[18] = system: 786-0; test: Growth inhibition of human 786-0 cells after 48 hrs by SRB assay; conditions: 786-0, 48 h; procedure, shortened: as §2
[19] = system: A498; test: Growth inhibition of human A498 cells after 48 hrs by SRB assay; conditions: A498, 48 h; procedure, shortened: as §2
[20] = system: RXF 393; test: Growth inhibition of human […] cells after 48 hrs by SRB assay; conditions: RXF 393, 48 h; procedure, shortened: as §2
[21] = system: UO-31; test: Growth inhibition of human UO31 cells after 48 hrs by SRB assay; conditions: UO-31, 48 h; procedure, shortened: as §1
[22] = system: DU-145; test: Growth inhibition of human DU145 cells after 48 hrs by SRB assay; conditions: DU-145, 48 h; procedure, shortened: as §2
[23] = system: MCF7; test: Growth inhibition of human MCF7 cells after 48 hrs by SRB assay; conditions: MCF7, 48 h; procedure, shortened: as §2
[24] = system: BT-549; test: Growth inhibition of human BT549 cells after 48 hrs by SRB assay; conditions: BT-549, 48 h; procedure, shortened: as §2
[25] = system: T47D; test: Growth inhibition of human T47D cells after 48 hrs by SRB assay; procedure, shortened: as §1
[26] = system: MDA-MB-468; test: Growth inhibition of human MDA-MB-468 cells after 48 hrs by SRB assay; conditions: MDA-MB-468, 48 h; procedure, shortened: as §2
[27] = read-out: LC50 (the source's name)

SMILES: COc1ccc(C2CC(c3nc4ccccc4[nH]3)=NN2c2ccccc2)cc1OC (stereo not drawn)
- GI50 [1]: 2.76 µM
- TGI [1]: 10.3 µM
- CC50 [1, 27]: 76.6 µM
- GI50 [2]: > 100 µM
- TGI [2]: > 100 µM
- CC50 [2, 27]: > 100 µM
- GI50 [3]: 17.1 µM
- TGI [3]: > 100 µM
- CC50 [3, 27]: > 100 µM
- GI50 [4]: 15.3 µM
- TGI [4]: > 100 µM
- CC50 [4, 27]: > 100 µM
- GI50 [5]: 21.3 µM
- TGI [5]: > 100 µM
- CC50 [5, 27]: > 100 µM
- GI50 [6]: 13.6 µM
- TGI [6]: 40 µM
- CC50 [6, 27]: > 100 µM
- GI50 [7]: 3.94 µM
- TGI [7]: 16.5 µM
- CC50 [7, 27]: 49.8 µM
- GI50 [8]: 4.1 µM
- TGI [8]: 20.5 µM
- CC50 [8, 27]: 70.9 µM
- GI50 [9]: 9.91 µM
- TGI [9]: 24.7 µM
- CC50 [9, 27]: 61.4 µM
- GI50 [10]: 21.3 µM
- TGI [10]: > 100 µM
- CC50 [10, 27]: > 100 µM
- GI50 [11]: 11 µM
- TGI [11]: 47.4 µM
- CC50 [11, 27]: > 100 µM
- GI50 [12]: 7.47 µM
- TGI [12]: 92.7 µM
- CC50 [12, 27]: > 100 µM
- GI50 [13]: 16.1 µM
- TGI [13]: > 100 µM
- CC50 [13, 27]: > 100 µM
- GI50 [14]: 4.15 µM
- TGI [14]: > 100 µM
- CC50 [14, 27]: > 100 µM
- GI50 [15]: 4.17 µM
- TGI [15]: 18.9 µM
- CC50 [15, 27]: 62.2 µM
- GI50 [16]: 19.9 µM
- TGI [16]: > 100 µM
- CC50 [16, 27]: > 100 µM
- GI50 [17]: 19 µM
- TGI [17]: 94.5 µM
- CC50 [17, 27]: > 100 µM
- GI50 [18]: 24.2 µM
- TGI [18]: > 100 µM
- CC50 [18, 27]: > 100 µM
- GI50 [19]: 5.14 µM
- TGI [19]: 58.1 µM
- CC50 [19, 27]: > 100 µM
- GI50 [20]: 13.4 µM
- TGI [20]: 36.1 µM
- CC50 [20, 27]: 97 µM
- GI50 [21]: 2.2 µM
- TGI [21]: 39.8 µM
- CC50 [21, 27]: > 100 µM
- GI50 [22]: 33.1 µM
- TGI [22]: > 100 µM
- CC50 [22, 27]: > 100 µM
- GI50 [23]: 2.41 µM
- TGI [23]: 15.3 µM
- CC50 [23, 27]: 54.2 µM
- GI50 [24]: 10.3 µM
- TGI [24]: 69 µM
- CC50 [24, 27]: > 100 µM
- GI50 [25]: 3.09 µM
- TGI [25]: 51.1 µM
- CC50 [25, 27]: > 100 µM
- GI50 [26]: 5.25 µM
- TGI [26]: 21.2 µM
- CC50 [26, 27]: 64.9 µM
